In publication PMC11522000 (Nature Microbiology, 2024):
In brackets after ≈: the same amount, converted by molar mass. Several values for one entry are separate records, joined by “and”; a condition that tells them apart may be missing. Identical values can stand only once. Entries after “also recorded” stand apart in the source; their conditions may differ.

Columns and labels:
[1] = Liver microsomes metabolic stability; type: in vitro ADME; conditions: human
Summary of the method: (§1)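 Test compound was incubated with liver microsomes or hepatocytes of each species, and parent depletion was quantified by LC-MS/MS. From this, in vitro half-life and intrinsic clearance were derived, along with predicted metabolic clearance and hepatic extraction ratio.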

[2] = Stability in intestinal S9 fraction; type: in vitro ADME; conditions: human
Summary of the method: (§2)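 Test compound added to intestinal S9 fraction of each species to start the reaction. Incubated in a shaking water bath at 37 °C, with samples taken at sequential timepoints. Samples quenched with ice-cold acetonitrile and analysed by LC-MS/MS. Half-life calculated from the rate of parent compound depletion.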

[3] = molecular target: T1, CYP3A4 (Homo sapiens, UniProt P08684); assay: CYP3A4 time-dependent inhibition; type: in vitro ADME
[4] = system: P-glycoprotein (MDR1); assay: MDCK MDR1 permeability and efflux; type: in vitro ADME; conditions: dog
[5] = Liver microsomes metabolic stability; type: in vitro ADME; conditions: dog
Summary of the method: as §1

[6] = Liver microsomes metabolic stability; type: in vitro ADME; conditions: rat
Summary of the method: as §1

[7] = Hepatocytes metabolic stability; type: in vitro ADME; conditions: mouse; for half-life / hepatocyte CLint: hepatocytes
Summary of the method: as §1

[8] = High-throughput equilibrium solubility; type: physicochemical; conditions: thermodynamic from solid
Summary of the method: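 Equilibrium solubility was measured by a miniaturized shake-flask method with HPLC quantification.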

[9] = MDCK Low Efflux permeability; type: in vitro ADME; conditions: dog
[10] = system: liver and duodenum; assay: In vivo rat Comet assay; conditions: up to 2000 mg/kg/day
Summary of the method: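 Liver and duodenum were sampled near Tmax after the second dose for the Comet assay.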

[11] = molecular target: hERG (Homo sapiens, UniProt Q12809); assay: hERG binding assay
Summary of the method: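 Binding was measured in hERG-expressing HEK293 cells. Concentration-response curves were typically 6-point, spanning 0.37 to 30.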

[12] = system: HepG2; assay: Cytotoxicity assay; type: cell-based, human
[13] = molecular target: T1, CYP3A4; assay: CYP450 reversible inhibition; type: in vitro ADME
[14] = system: CYP3A4 / 1A2 / 2B6; assay: CYP3A4 / 1A2 / 2B6 hepatocyte induction assay; type: in vitro ADME
[15] = molecular target: hCav1.2 (Homo sapiens, UniProt Q13936); assay: Patch clamp Cav1.2 Quattro; type: cell-based
Summary of the method: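 Each channel was stably expressed in HEK293 cells and tested by patch clamp with a 7-point concentration-response.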

[16] = Systemic exposure in the mouse efficacy studies; type: in vivo
[17] = system: 3T3 fibroblast cells; assay: In vitro 3T3 NRU phototoxicity test; type: cell-based
Summary of the method: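 This followed OECD 432. 3T3 fibroblasts in 96-well plates were exposed to a concentration range of test compound, up to its solubility limit in HBSS, and viability was read by neutral red uptake.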

[18] = system: CpPI(4)K::Y705A:Y907A; assay: PI; type: biochemical, C. parvum
Summary of the method: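 Enzyme was pre-incubated with compound for 5 min at room temperature. The reaction was started with substrate mix at twice final strength (PI, ATP, Tris-HCl pH 7.5, DTT, 0.05% Triton X-100, MnCl2) and run 50 min at room temperature. ADP was measured by ADP-Glo luminescence. IC50s came from in-plate duplicate 10-point 3-fold dilutions, with DMSO and reference-inhibitor controls. The C. parvum enzymes (wild type and mutants) were full-length proteins expressed from baculovirus in Sf21 cells.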

[19] = molecular target: HsPI(4)K (Homo sapiens, UniProt Q9UBF8); assay: PI; type: biochemical; conditions: for IC50: HsPI(4)K IC50, 3 μM ATP
[20] = Stability in intestinal S9 fraction; type: in vitro ADME; conditions: mouse
Summary of the method: as §2

[21] = system: C. parvum; assay: Mouse efficacy study; type: in vivo, C57BL/6 IFN-γ-knockout mice; conditions: for log reduction in oocyst shedding / log reduction in faecal oocyst shedding: IFN-γ KO mouse, 5 days; for log reduction in faecal oocyst shedding: 10 mg kg^−1 oral
[22] = system: C. parvum; assay: Host cell invasion assay; type: cell-based, Cryptosporidium parvum; conditions: HCT-8, 3 h; EDI048 and KDU731 20 µM, wiskostatin 11.3 µM
Summary of the method: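 HCT-8 monolayers were 95–100% confluent. Compounds were added at twice the final concentration 1 h before infection with 50,000 primed oocysts per well. Plates were kept 3 h at 37 °C, 5% CO2, then washed with PBS-0.1% Tween 20, fixed in 4% PFA for 15 min at room temperature, permeabilized with 0.25% Triton X-100 and blocked in 4% BSA. Vacuoles were stained with fluorescein-VVL and nuclei with Hoechst, then imaged.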

[23] = molecular target: ATM (Homo sapiens, UniProt Q13315); assay: Kinase assay panel; type: biochemical
[24] = Stability in intestinal S9 fraction; type: in vitro ADME, calf; conditions: bovine
Summary of the method: as §2

[25] = system: C. parvum; assay: Live imaging of C. parvum in HCT-8 cells; type: cell-based, Cryptosporidium parvum; conditions: compound at 3 h post infection
[26] = Plasma stability; type: in vitro ADME; conditions: rat
Summary of the method: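 Test compound was added to plasma and incubated at 37 °C in a shaking water bath, with samples taken at sequential timepoints. Samples were quenched with ice-cold acetonitrile and analysed by LC-MS/MS, and half-life was calculated from the depletion rate.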

[27] = In vivo pharmacokinetic analysis; conditions: male, Beagle, dog, plasma
Summary of the method: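 Animals were male C57BL/6 mice (8–10 weeks), Wistar rats (8–10 weeks) and beagle dogs (12–14 weeks). Each received oral and i.v. doses, with plasma sampling for PK parameters.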

Chain of HsPI(4)K (Q9UBF8 523-816 limits assumed): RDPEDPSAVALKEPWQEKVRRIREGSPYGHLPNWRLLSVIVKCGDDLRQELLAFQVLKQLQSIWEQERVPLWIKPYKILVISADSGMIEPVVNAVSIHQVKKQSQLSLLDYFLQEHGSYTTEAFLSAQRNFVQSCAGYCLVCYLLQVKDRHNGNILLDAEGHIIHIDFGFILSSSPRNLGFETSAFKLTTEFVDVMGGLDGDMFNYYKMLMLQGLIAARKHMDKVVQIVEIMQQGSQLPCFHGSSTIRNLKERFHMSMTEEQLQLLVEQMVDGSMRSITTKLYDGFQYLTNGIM
T1 sequence (P08684 whole entry): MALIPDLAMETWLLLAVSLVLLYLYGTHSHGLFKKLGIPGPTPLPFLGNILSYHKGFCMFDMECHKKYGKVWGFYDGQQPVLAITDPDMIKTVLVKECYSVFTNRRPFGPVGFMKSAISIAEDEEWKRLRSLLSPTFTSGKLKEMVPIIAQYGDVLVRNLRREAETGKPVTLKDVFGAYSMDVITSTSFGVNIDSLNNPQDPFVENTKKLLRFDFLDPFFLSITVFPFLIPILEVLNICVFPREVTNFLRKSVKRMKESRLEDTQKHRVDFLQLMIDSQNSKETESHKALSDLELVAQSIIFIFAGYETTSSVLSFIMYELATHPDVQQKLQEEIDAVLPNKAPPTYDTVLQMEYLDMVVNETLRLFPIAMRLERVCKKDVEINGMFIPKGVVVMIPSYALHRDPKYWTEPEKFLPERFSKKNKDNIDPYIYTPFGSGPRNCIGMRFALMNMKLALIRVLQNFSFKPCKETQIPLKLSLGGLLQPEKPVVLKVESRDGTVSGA
Chain of hERG (Q12809 whole entry): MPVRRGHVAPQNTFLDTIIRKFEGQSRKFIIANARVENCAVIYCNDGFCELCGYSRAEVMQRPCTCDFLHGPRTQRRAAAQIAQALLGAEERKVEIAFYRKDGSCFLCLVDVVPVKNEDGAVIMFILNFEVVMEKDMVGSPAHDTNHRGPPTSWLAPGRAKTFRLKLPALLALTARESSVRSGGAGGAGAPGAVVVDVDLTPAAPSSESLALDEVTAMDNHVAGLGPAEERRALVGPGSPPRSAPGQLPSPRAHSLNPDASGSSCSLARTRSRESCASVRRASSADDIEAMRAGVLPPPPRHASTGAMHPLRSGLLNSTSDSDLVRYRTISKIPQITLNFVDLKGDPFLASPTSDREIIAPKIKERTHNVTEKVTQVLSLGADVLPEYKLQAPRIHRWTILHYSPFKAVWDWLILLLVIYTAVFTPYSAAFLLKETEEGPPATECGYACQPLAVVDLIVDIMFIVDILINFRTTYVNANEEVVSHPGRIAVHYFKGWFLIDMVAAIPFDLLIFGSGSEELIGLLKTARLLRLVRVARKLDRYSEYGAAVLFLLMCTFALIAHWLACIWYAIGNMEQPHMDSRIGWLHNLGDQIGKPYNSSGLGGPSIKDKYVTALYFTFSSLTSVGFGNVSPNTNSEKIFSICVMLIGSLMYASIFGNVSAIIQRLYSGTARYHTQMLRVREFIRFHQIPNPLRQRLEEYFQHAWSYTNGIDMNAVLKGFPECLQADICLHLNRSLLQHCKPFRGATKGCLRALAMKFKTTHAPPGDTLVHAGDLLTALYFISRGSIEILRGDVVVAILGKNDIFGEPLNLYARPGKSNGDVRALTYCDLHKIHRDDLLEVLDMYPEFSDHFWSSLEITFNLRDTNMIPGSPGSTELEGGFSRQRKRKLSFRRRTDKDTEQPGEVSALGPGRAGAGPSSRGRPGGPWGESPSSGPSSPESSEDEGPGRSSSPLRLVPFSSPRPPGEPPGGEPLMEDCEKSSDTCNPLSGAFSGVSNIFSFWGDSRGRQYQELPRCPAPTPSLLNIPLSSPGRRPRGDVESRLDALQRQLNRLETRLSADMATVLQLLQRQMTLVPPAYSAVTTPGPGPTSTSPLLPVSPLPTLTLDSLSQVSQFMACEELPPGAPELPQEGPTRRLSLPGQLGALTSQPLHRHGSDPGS
Chain of ATM (Q13315 whole entry): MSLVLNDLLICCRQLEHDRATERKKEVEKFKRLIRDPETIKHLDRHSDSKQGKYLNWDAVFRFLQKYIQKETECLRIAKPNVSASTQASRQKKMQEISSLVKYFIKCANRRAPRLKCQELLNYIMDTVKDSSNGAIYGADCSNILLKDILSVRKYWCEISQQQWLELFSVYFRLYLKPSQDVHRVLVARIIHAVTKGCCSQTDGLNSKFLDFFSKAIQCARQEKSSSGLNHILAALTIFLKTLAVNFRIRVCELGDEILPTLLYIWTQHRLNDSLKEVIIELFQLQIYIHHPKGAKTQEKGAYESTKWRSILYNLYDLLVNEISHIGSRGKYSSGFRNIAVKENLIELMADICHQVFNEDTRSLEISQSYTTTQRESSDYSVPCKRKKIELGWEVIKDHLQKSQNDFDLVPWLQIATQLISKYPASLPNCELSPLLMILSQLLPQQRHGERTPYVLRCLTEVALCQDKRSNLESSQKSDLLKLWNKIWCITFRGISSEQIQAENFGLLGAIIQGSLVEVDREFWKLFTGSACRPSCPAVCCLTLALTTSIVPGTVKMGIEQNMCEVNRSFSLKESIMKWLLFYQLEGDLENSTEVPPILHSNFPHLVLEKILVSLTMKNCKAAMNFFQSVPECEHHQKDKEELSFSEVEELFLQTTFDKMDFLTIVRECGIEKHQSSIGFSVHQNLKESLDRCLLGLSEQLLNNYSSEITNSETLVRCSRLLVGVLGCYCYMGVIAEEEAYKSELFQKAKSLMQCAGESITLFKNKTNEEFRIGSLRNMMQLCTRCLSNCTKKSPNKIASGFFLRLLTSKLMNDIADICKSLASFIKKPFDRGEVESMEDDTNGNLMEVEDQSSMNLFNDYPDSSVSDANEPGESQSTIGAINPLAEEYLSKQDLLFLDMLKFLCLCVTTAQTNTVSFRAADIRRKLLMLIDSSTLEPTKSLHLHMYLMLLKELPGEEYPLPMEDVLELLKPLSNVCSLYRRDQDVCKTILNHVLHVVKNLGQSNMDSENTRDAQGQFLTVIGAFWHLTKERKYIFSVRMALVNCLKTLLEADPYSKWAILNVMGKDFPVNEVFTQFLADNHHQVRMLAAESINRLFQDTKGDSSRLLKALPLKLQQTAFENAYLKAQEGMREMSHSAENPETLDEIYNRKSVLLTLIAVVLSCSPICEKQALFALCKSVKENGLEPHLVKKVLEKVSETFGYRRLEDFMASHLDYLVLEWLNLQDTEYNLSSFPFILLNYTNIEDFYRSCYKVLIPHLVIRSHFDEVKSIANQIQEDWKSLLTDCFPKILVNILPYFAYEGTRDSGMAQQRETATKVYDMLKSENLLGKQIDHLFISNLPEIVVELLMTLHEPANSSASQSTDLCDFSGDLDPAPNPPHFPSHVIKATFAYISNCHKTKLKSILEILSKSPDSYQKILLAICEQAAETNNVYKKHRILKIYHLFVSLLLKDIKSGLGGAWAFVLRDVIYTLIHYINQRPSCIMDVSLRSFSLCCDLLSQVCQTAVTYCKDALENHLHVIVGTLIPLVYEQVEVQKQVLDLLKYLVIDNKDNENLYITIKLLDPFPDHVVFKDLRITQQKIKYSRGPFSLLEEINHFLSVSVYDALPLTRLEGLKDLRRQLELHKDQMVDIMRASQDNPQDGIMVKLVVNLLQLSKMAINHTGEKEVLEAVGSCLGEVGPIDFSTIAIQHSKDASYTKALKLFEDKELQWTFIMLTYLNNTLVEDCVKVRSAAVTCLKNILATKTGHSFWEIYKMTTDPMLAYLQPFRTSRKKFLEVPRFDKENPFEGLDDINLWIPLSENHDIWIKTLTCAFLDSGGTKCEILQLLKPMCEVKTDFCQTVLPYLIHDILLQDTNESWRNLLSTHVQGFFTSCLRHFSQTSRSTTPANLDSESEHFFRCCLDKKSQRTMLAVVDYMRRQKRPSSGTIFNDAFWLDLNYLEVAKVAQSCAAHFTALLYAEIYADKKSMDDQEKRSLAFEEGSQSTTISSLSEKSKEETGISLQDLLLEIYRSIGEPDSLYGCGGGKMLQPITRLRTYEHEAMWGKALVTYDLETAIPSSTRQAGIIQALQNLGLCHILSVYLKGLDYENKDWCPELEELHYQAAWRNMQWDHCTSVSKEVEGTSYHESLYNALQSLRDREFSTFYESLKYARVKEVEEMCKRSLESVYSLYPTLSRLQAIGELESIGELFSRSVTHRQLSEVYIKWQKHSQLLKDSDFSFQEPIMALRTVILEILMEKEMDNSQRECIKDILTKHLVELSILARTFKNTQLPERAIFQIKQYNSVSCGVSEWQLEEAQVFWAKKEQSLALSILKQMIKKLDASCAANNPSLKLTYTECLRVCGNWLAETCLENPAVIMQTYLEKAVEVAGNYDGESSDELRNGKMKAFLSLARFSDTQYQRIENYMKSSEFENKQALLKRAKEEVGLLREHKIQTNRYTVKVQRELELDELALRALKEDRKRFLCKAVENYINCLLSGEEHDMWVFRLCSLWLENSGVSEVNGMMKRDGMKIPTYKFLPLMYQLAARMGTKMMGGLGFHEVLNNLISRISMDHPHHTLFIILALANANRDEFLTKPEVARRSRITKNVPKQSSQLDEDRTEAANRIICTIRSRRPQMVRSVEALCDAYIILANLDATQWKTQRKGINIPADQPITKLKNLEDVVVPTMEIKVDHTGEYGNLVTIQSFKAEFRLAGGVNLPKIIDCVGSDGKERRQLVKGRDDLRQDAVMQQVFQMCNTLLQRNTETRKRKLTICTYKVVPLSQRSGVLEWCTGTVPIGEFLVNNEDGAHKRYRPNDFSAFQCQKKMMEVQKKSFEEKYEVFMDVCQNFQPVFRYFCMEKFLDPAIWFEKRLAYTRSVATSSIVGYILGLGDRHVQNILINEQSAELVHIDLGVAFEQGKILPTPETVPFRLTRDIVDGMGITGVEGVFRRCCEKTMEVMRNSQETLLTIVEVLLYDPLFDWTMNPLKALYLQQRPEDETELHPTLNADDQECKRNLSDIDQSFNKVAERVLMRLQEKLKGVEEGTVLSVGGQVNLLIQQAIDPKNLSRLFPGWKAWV

In the case of `CNC(=O)c1ccc(-c2cnn3ccc(C(=O)N(C)c4ccc(Cl)c(C(=O)OC)c4)cc23)cc1` [EDI048, methyl 2-chloro-5-(N-methyl-3-(4-(methylcarbamoyl)phenyl)pyrazolo[1,5-a]pyridine-5-carboxamido)benzoate], the “Microsomal ER” value [1] is reported as 92%, the microsomal CLint ([1]; liver microsomes) is reported as 222 µL/min/mg and the half-life [2] is reported as 235 min. The “Time dependent inhibition 3A4” value [3] was “Weak positive”, the KI (inactivation) ([3]; human) was 2.1 µM and the Papp A→B ([4]; MDCK-MDR1) was 7.92 ×10⁻⁶ cm/s. For the same molecule, the efflux ratio ([4]; MDCK-MDR1) was 1.62, the Papp B→A ([4]; MDCK-MDR1, Permeability B–A, MDCK MDR1, basolateral to apical) was 12.9 ×10⁻⁶ cm/s and the “Microsomal ER” value [5] was 94%. The microsomal CLint ([5]; liver microsomes) was 271 µL/min/mg, the “Microsomal ER” value [6] was 96% and the microsomal CLint ([6]; liver microsomes) was greater than 700 µL/min/mg. The “Hepatocytes ER” value [7] was 93%, the half-life [7] was 2.8 min and the hepatocyte CLint [7] was greater than 250 µL/min/1e6 cells. For the same molecule, the solubility ([8]; FaSSIF, Solubility FaSSIF) was 198 µM (≈ 94.4 µg/mL), the solubility ([8]; pH 6.8, aqueous buffer, Solubility pH 6.8, pH 6.8) was 54 µM (≈ 25.8 µg/mL) and the Papp A→B [9] was 9.71 ×10⁻⁶ cm/s. For the same molecule, the “In vivo rat Comet assay” value [10] was “Negative^e”, the IC50 [11] was greater than 30 µM and the “SI (selectivity index) HepG2 CC50 / C. parvum EC50 ratio” value [12] was greater than 100. For the same molecule, the selectivity ratio at 96 h ([12]; human, HepG2 cells (ATCC CRL-10741)) was greater than 500, the CC50 ([12]; read-out: HepG2 CC50, 96 h) was 28.1 µM and the IC50 [13] was 10.5 µM. The “CYP3A4 / 1A2 / 2B6 hepatocyte induction assay” value [14] was “Non-inducer”, the IC50 [15] was greater than 50 µM and the “systemic exposure” value ([16]; mouse, oral 1 and 3 mg kg^−1) was “no detectable EDI048 systemic exposure”. For the same molecule, the Phototoxicity [17] was “Negative”, the “Phototoxicity PIF value” [17] was 1.8 and the “loss of potency against CpPI(4)K::Y705A:Y907A mutant compared with wild-type” value [18] was 35–200 ×. The “selectivity for Cryptosporidium PI(4)K over HsPI(4)K” value [19] was > 300 fold and 300 fold, the IC50 [19] was 1.03 ± 0.47 µM and the half-life [20] was 45 min. The “log reduction in oocyst shedding” value ([21]; 1 mg kg^−1 oral once daily) was 0.3 log, the “log reduction in oocyst shedding” value ([21]; 3 mg kg^−1 oral once daily) was 1.1 log and the “log reduction in faecal oocyst shedding” value [21] was > 3 log and 3.1 log. The sporozoite invasion [22] was “inactive; also recorded: does not affect sporozoite invasion”, the IC50 [23] was 0.445 µM and the “selectivity ATM over CpPI(4)K inhibition” value [23] was greater than 100 fold. The half-life [24] was 175 min, the “live imaging of infected HCT-8 cells” value [25] was “parasites were arrested at the meront stage, preventing egress” and the half-life [26] was 11.6 min. It also gave an AUC ([27]; iv, 0.1 mg/kg) of 0.0779 µM·h, a Vd ([27]; iv, 0.1 mg/kg) of 1.54 L/kg and a clearance ([27]; iv, 0.1 mg/kg) of 45.7 mL/min/kg. It also gave a half-life ([27]; iv, 0.1 mg/kg) of 33.6 min, an AUC ([27]; po, 0.3 mg/kg) of 0.0118 µM·h and a Cmax ([27]; po, 0.3 mg/kg) of 5.2 nM. The Tmax ([27]; po, 0.3 mg/kg) was 45 min and the bioavailability ([27]; po, 0.3 mg/kg) was 5.6%.
For `CN(C(=O)c1ccn2ncc(-c3ccc(C(N)=O)cc3)c2c1)c1ccc(C#N)cn1` [KDU731, 3–(4-carbamoylphenyl)-N-(5-cyanopyridin-2-yl)-N-methylpyrazolo [1,5-a]pyridine-5-carboxamide, reference compound], the “Microsomal ER” value [1] was 39%, the “microsomal CLint” value [1] was 13 µL/min/mg and the “Time dependent inhibition 3A4” value [3] was “Negative”. The Papp A→B ([4]; MDCK-MDR1) was 1.95 ×10⁻⁶ cm/s, the Papp B→A ([4]; MDCK-MDR1) was 15.5 ×10⁻⁶ cm/s and the efflux ratio ([4]; MDCK-MDR1) was 7.93. For the same molecule, the “Microsomal ER” value [5] was 67%, the “microsomal CLint” value [5] was 36 µL/min/mg and the “Microsomal ER” value [6] was 47%. The “microsomal CLint” value [6] was 29 µL/min/mg, the “Hepatocytes ER” value [7] was 18% and the half-life [7] was greater than 175 min. For the same molecule, the hepatocyte CLint [7] was less than 4 µL/min/1e6 cells, the solubility ([8]; FaSSIF) was 48 µM (≈ 19 µg/mL) and the solubility ([8]; pH 6.8, aqueous buffer) was 19 µM (≈ 7.53 µg/mL). For the same molecule, the Papp A→B [9] was 12.1 ×10⁻⁶ cm/s, the IC50 [11] was greater than 30 µM and the “SI (selectivity index) HepG2 CC50 / C. parvum EC50 ratio” value [12] was greater than 100. For the same molecule, the IC50 [13] was greater than 50 µM, the “CYP3A4 / 1A2 / 2B6 hepatocyte induction assay” value [14] was “Non-inducer” and the “AUC (time 0 to last timepoint)” value ([16]; mouse efficacy study, 10 mg kg^−1 oral) was 2,982 nM h. For the same molecule, the Phototoxicity [17] was “Negative”, the “Phototoxicity PIF value” [17] was 3.1 and the “loss of potency against CpPI(4)K::Y705A:Y907A mutant compared with wild-type” value [18] was 35–200 ×. The IC50 [19] was 1.93 ± 1.08 µM, the half-life [20] was greater than 240 min and the “log reduction in faecal oocyst shedding” value [21] was ~ 3 log. The “effect of intravenous injection on parasite load” value ([21]; i.v. 1 mg kg^−1, exposure similar to oral) was “negligible effects on the parasite load”, the sporozoite invasion [22] was “inactive” and the half-life [26] was greater than 120 min.
